Measurements: ChEMBL document CHEMBL3044755, “5-Methyl-1,2,3-thiadiazoles synthesized via ugi reaction and their fungicidal and antiviral activities” (J Agric Food Chem, 2010)

Assays:
[1] = tested on: Tobacco mosaic virus; test: In vitro antiviral activity against Tobacco mosaic virus (TMV) infected tobacco leaves at 500 ug/ml; assay type: functional
[2] = tested on: Puccinia triticina; test: Fungicidal activity against Puccinia triticina at 50 ug/ml by growth inhibition method; assay type: functional; conditions: read-out: GI
Method in brief: (§1)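 Mycelial growth inhibition on potato dextrose agar. The panel covered Alternaria solani, Botrytis cinerea, Cercospora arachidicola, C. beticola, Colletotrichum lagenarium, Fusarium oxysporum, Gibberella zeae, Puccinia triticina, Phytophthora infestans, Physalospora piricola, Pellicularia sasakii and Rhizoctonia solani.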

[3] = tested on: Mycosphaerella arachidis; test: Fungicidal activity against Mycosphaerella arachidis at 50 ug/ml by growth inhibition method; assay type: functional; conditions: read-out: GI; method in brief: as §1
[4] = tested on: Tobacco mosaic virus; test: In vivo antiviral activity against Tobacco mosaic virus (TMV) infected tobacco leaves assessed as inactivation effect at 100 ug/ml co-treated with virus for 30 min before inoculation onto leaves measured at 2-3 days after viral challenge; assay type: functional
Method in brief: (§2)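 TMV (5.88 10-2 μg/mL) mixed with equal volume of compound solution for 30 min, then rubbed onto upper three leaves of six-leaf tobacco; solvent on lower three leaves as control. Lesions counted 2-3 days later, three repetitions. Inhibition (%) = (CK − A)/CK × 100 from mean lesion counts.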

[5] = tested on: Tobacco mosaic virus; test: In vivo antiviral activity against Tobacco mosaic virus (TMV) infected tobacco leaves assessed as curative effect at 500 ug/ml treated after viral inoculation measured at 2-3 days after viral challenge; assay type: functional
Method in brief: (§3)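 Curative test: whole six-leaf tobacco leaves rubbed with TMV (5.88 10-2 μg/mL), dried in greenhouse, then compound smeared on upper three leaves and solvent on lower three as control. Local lesions scored 2-3 days after inoculation, three repetitions. Inhibition (%) = (CK − A)/CK × 100 on mean lesion numbers.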

[6] = tested on: Tobacco mosaic virus; test: In vivo antiviral activity against Tobacco mosaic virus (TMV) infected tobacco leaves assessed as curative effect at 100 ug/ml treated after viral inoculation measured at 2-3 days after viral challenge; assay type: functional; method in brief: as §3
[7] = tested on: Colletotrichum lagenaria; test: Fungicidal activity against Colletotrichum lagenaria at 50 ug/ml by growth inhibition method; assay type: functional; conditions: read-out: GI; method in brief: as §1
[8] = tested on: Tobacco mosaic virus; test: In vivo antiviral activity against Tobacco mosaic virus (TMV) infected tobacco leaves assessed as protective effect at 500 ug/ml treated 12 hr before viral inoculation measured at 2-3 days after viral challenge; assay type: functional
Method in brief: (§4)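 Six-leaf tobacco; compound solution smeared over whole leaves, dried in greenhouse, then after 12 h TMV (5.88 10-2 μg/mL) rubbed onto upper three leaves, with solvent on lower three leaves as control. Local lesions counted 2-3 days post-inoculation, three repetitions. Inhibition (%) = (CK − A)/CK × 100 from mean lesion numbers.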

[9] = tested on: Tobacco mosaic virus; test: In vivo antiviral activity against Tobacco mosaic virus (TMV) infected tobacco leaves assessed as protective effect at 100 ug/ml treated 12 hr before viral inoculation measured at 2-3 days after viral challenge; assay type: functional; method in brief: as §4
[10] = tested on: Nicotiana tabacum; test: Phytotoxicity against Nicotiana tabacum (tobacco) plant; assay type: organism-based; conditions: in vivo
[11] = tested on: Cercospora beticola; test: Fungicidal activity against Cercospora beticola at 50 ug/ml by growth inhibition method; assay type: functional; conditions: read-out: GI; method in brief: as §1
[12] = tested on: Botryosphaeria berengeriana; test: Fungicidal activity against Botryosphaeria berengeriana at 50 ug/ml by growth inhibition method; assay type: functional; conditions: read-out: GI; method in brief: as §1
[13] = tested on: Nicotiana tabacum; test: Induction of systemic acquired resistance activity in TMV infected-Nicotiana tabacum (tobacco) leaves at 100 ug/ml; assay type: functional
Method in brief: (§5)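 Tobacco/TMV system used for systemic acquired resistance induction. Inhibition ratio calculated from mean lesion numbers on inoculated leaves relative to corresponding control. Tiadinil and ribavirin run as controls.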

[14] = tested on: Tobacco mosaic virus; test: In vivo antiviral activity against Tobacco mosaic virus (TMV) infected tobacco leaves assessed as inactivation effect at 500 ug/ml co-treated with virus for 30 min before inoculation onto leaves measured at 2-3 days after viral challenge; assay type: functional; method in brief: as §2
[15] = tested on: Nicotiana tabacum; test: Induction of systemic acquired resistance activity in TMV infected-Nicotiana tabacum (tobacco) leaves at 50 ug/ml; assay type: functional; method in brief: as §5
[16] = tested on: Thanatephorus cucumeris; test: Fungicidal activity against Thanatephorus cucumeris at 50 ug/ml by growth inhibition method; assay type: functional; conditions: read-out: GI; method in brief: as §1
[17] = tested on: Rhizoctonia solani; test: Fungicidal activity against Rhizoctonia solani at 50 ug/ml by growth inhibition method; assay type: functional; conditions: read-out: GI; method in brief: as §1
[18] = tested on: Fusarium graminearum; test: Fungicidal activity against Fusarium graminearum at 50 ug/ml by growth inhibition method; assay type: functional; conditions: read-out: GI; method in brief: as §1
[19] = tested on: Alternaria solani; test: Fungicidal activity against Alternaria solani at 50 ug/ml by growth inhibition method; assay type: functional; conditions: read-out: GI; method in brief: as §1
[20] = tested on: Phytophthora infestans; test: Fungicidal activity against Phytophthora infestans at 50 ug/ml by growth inhibition method; assay type: functional; conditions: read-out: GI; method in brief: as §1
[21] = tested on: Tobacco mosaic virus; test: In vitro antiviral activity against Tobacco mosaic virus (TMV) infected tobacco leaves at 100 ug/ml; assay type: functional
[22] = tested on: Botrytis cinerea; test: Fungicidal activity against Botryotinia fuckeliana at 50 ug/ml by growth inhibition method; assay type: functional; conditions: read-out: GI; method in brief: as §1
[23] = tested on: Fusarium oxysporum; test: Fungicidal activity against Fusarium oxysporum at 50 ug/ml by growth inhibition method; assay type: functional; conditions: read-out: GI; method in brief: as §1
[24] = tested on: Tobacco mosaic virus; test: In vitro antiviral activity against Tobacco mosaic virus (TMV) infected tobacco leaves at 200 ug/ml; assay type: functional

Row | Compound | inhibition at 500 µg/mL [1] | inhibition of growth at 50 µg/mL [3] | Activity [4] | Activity [5] | Activity [6] | inhibition of growth at 50 µg/mL [7] | Activity [8] | Activity [9] | Activity [10] | inhibition of growth at 50 µg/mL [11] | inhibition of growth at 50 µg/mL [12] | Activity [13] | Activity [14] | Activity [15] | inhibition of growth at 50 µg/mL [16] | inhibition of growth at 50 µg/mL [17] | inhibition of growth at 50 µg/mL [18] | inhibition of growth at 50 µg/mL [19] | inhibition of growth at 50 µg/mL [20] | inhibition at 100 µg/mL [21] | further results
1 | Cc1ccc(N(C(=O)c2nnsc2C)C(C(=O)NC2CCCCC2)c2cccc(Cl)c2)cc1F (centres undefined) | 18% | 27% | 69% | 40% | 0% | 0% | 67% | 29% | Non-toxic | 25% | 8% | 22% | 79% | 30% | 0% | 39% | 27% | 25% | 44% | 14% | inhibition of growth at 50 µg/mL [2]: 14%
2 | Cc1ccc(N(C(=O)c2nnsc2C)C(C(=O)NC2CCCCC2)c2ccc(F)cc2)cc1F (centres undefined) | 44% | 9% | 69% | 52% | 20% | 14% | 17% | 6% | Non-toxic | 0% | 0% | 41% | 79% | 41% | 87% | 2% | 0% | 0% | 25% | 24% | inhibition of growth at 50 µg/mL [2]: 0%
3 | Cc1ccc(N(C(=O)c2nnsc2C)C(C(=O)NC(C)C)c2ccccc2F)cc1F (centres undefined) | 46% | 0% | 73% | 60% | 47% | 14% | 60% | 27% | Non-toxic | 13% | 0% | 7% | 74% | 59% | 0% | 15% | 27% | 38% | 44% | 16% | inhibition of growth at 50 µg/mL [2]: 0%
4 | Cc1ccc(N(C(=O)c2nnsc2C)C(C(=O)NC(C)C)c2ccccc2C(F)(F)F)cc1F (centres undefined) | 71% | 9% | 67% | 44% | 32% | 36% | 44% | 5% | Non-toxic | 13% | 0% | 60% | 65% | 30% | 15% | 17% | 27% | 13% | 44% | 57% | inhibition of growth at 50 µg/mL [2]: 0%
5 | Cc1ccc(N(C(=O)c2nnsc2C)C(C(=O)NC(C)C)c2ccc(O)cc2)cc1F (centres undefined) | 35% | 0% | 51% | 55% | 28% | 0% | 76% | 71% | Non-toxic | 0% | 0% | 7% | 72% | 36% | 4% | 0% | 0% | 0% | 0% | 26% | inhibition of growth at 50 µg/mL [2]: 0%
6 | Cc1cccc(C(C(=O)NC(C)C)N(C(=O)c2nnsc2C)c2ccc(C)c(Cl)c2)c1 (centres undefined) | 34% | 38% | 72% | 40% | 33% | 13% | 48% | 14% | Non-toxic | 17% | 51% | 49% | 82% | 65% | 63% | – | 37% | 44% | 8% | – | inhibition of growth at 50 µg/mL [22]: 76%; inhibition of growth at 50 µg/mL [23]: 14%; inhibition at 200 µg/mL [24]: 18%
7 | Cc1ccc(N(C(=O)c2nnsc2C)C(C(=O)NC(C)C)c2ccccc2C)cc1Cl (centres undefined) | 12% | 21% | 23% | 42% | 21% | 10% | 38% | 13% | Non-toxic | 17% | 31% | 0% | 50% | 37% | 69% | – | 37% | 40% | 10% | – | inhibition of growth at 50 µg/mL [22]: 76%; inhibition of growth at 50 µg/mL [23]: 19%; inhibition at 200 µg/mL [24]: 58%
8 | Cc1ccc(N(C(=O)c2nnsc2C)C(C(=O)NC(C)C)c2ccc([N+](=O)[O-])cc2)cc1F (centres undefined) | 25% | 27% | 65% | 17% | 0% | 0% | 27% | 26% | Non-toxic | 25% | 0% | 7% | 62% | 66% | 22% | 17% | 0% | 0% | 13% | 9% | inhibition of growth at 50 µg/mL [2]: 0%
9 | Cc1ccc(N(C(=O)c2nnsc2C)C(C(=O)NC(C)C)c2ccccc2)cc1Cl (centres undefined) | 43% | 21% | 50% | 46% | 30% | 11% | 57% | 40% | Non-toxic | 0% | 47% | 41% | 65% | 33% | 64% | – | 13% | 39% | 12% | – | inhibition of growth at 50 µg/mL [22]: 85%; inhibition of growth at 50 µg/mL [23]: 36%; inhibition at 200 µg/mL [24]: 30%
10 | Cc1ccc(NC(=O)c2snnc2C)cc1Cl [TIADINIL] | 48% | 18% | 42% | 58% | 46% | – | 75% | 57% | Non-toxic | 40% | 74% | 52% | 59% | 50% | 46% | 1% | 36% | – | 46% | 25% | inhibition of growth at 50 µg/mL [22]: 67%; inhibition of growth at 50 µg/mL [23]: 48%
